Experimental findings from ChEMBL document CHEMBL3421560, “Search for factors affecting antibacterial activity and toxicity of 1,2,4-triazole-ciprofloxacin hybrids” (Eur J Med Chem, 2015) are described below.

As usually defined, the MIC is the lowest concentration that inhibits growth of the organism. Lower therefore signals greater potency. Broadly, the EC50 is the concentration at which the effect is half-maximal. For orientation: IC50 means the concentration at which inhibition is half-maximal. A higher IC50 goes with weaker potency in that assay.

In brackets after ≈: the same amount, converted by molar mass.

Assay [1] relates to Staphylococcus aureus. In words: Antimicrobial activity against methicillin-susceptible Staphylococcus aureus ATCC 25923 after 18 hrs by broth microdilution method. The format is functional. The conditions noted are these: ATCC 25923, 18 h.
For assay [2], the system named is Staphylococcus aureus. In words: Antimicrobial activity against methicillin-susceptible Staphylococcus aureus ATCC 6538 after 18 hrs by broth microdilution method. The format is functional. To be noted: ATCC 6538, 18 h. For orientation: Broth dilution looks for growth in wells or tubes with falling amounts of substance.
The test system of assay [3] is Staphylococcus aureus. Briefly: Antimicrobial activity against Staphylococcus aureus Microbank 14001 after 18 hrs by broth microdilution method. The format is functional. To be noted: Microbank 14001, 18 h.
For assay [4], the system named is Staphylococcus epidermidis. In words: Antimicrobial activity against Staphylococcus epidermidis ATCC 12228 after 18 hrs by broth microdilution method. The format is functional. The conditions noted are these: ATCC 12228, 18 h.
A further assay deals with Bacillus subtilis. In words: Antimicrobial activity against Bacillus subtilis […] after 18 hrs by broth microdilution method. The format is functional.
Another assay concerns Bacillus cereus. In words: Antimicrobial activity against Bacillus cereus ATCC 10876 after 18 hrs by broth microdilution method. The conditions noted are these: ATCC 10876, 18 h. The format is functional.
The next assay relates to Micrococcus luteus. Briefly: Antimicrobial activity against Micrococcus luteus ATCC 10240 after 18 hrs by broth microdilution method. To be noted: ATCC 10240, 18 h. The format is functional.
Assay [5] has as its system Staphylococcus aureus. In words: Ratio of ciprofloxacin MIC to compound MIC for methicillin-susceptible Staphylococcus aureus ATCC 25923. Format: functional.
The test system of assay [6] is Staphylococcus aureus. In words: Ratio of ciprofloxacin MIC to compound MIC for methicillin-susceptible Staphylococcus aureus ATCC 6538. The format is functional.
For assay [7], the system named is Staphylococcus aureus. Briefly: Ratio of vancomycin MIC to compound MIC for Staphylococcus aureus Microbank 14001. Format: functional.
The test system of assay [8] is Staphylococcus aureus. In words: Ratio of MBC for methicillin-susceptible Staphylococcus aureus ATCC 25923 to MIC for methicillin-susceptible Staphylococcus aureus ATCC 25923. Format: functional. The gist of the method:
(§1)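 MBC taken as lowest concentration giving >99.9% CFU reduction of the initial inoculum; value is MBC divided by MIC for the same strain.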

Assay [9] deals with Staphylococcus aureus. In words: Ratio of MBC for methicillin-susceptible Staphylococcus aureus ATCC 6538 to MIC for methicillin-susceptible Staphylococcus aureus ATCC 6538. Format: functional. The gist of the method:
as §1

The subject of assay [10] is Staphylococcus aureus. In words: Ratio of MBC for Staphylococcus aureus Microbank 14001 to MIC for Staphylococcus aureus Microbank 14001. Format: functional. The gist of the method:
as §1

The subject of the next assay is Escherichia coli. Briefly: Antimicrobial activity against Escherichia coli ATCC 25922 after 18 hrs by broth microdilution method. The conditions noted are these: ATCC 25922, 18 h. The format is functional.
Another assay concerns Klebsiella pneumoniae. Briefly: Antimicrobial activity against Klebsiella pneumoniae ATCC 13883 after 18 hrs by broth microdilution method. The conditions noted are these: ATCC 13883, 18 h. Format: functional.
Another assay relates to Proteus mirabilis. In words: Antimicrobial activity against Proteus mirabilis ATCC 12453 after 18 hrs by broth microdilution method. Format: functional. To be noted: ATCC 12453, 18 h.
Assay [11] concerns Pseudomonas aeruginosa. Briefly: Antimicrobial activity against Pseudomonas aeruginosa ATCC 9027 after 18 hrs by broth microdilution method. The format is functional. To be noted: ATCC 9027, 18 h.
In another assay the test system is HEK293. Briefly: Cytotoxicity against HEK293 cells after 72 hrs by MTT assay. The format is cell-based. To be noted: Homo sapiens, HEK293, 48 h; in the assay text read “48 hrs” for “72 hrs”. The gist of the method: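 HEK-293 (ATCC CRL-1573) in MEM with 10% FBS plus penicillin/streptomycin, seeded 3 x 10^5 cells/well, 24 h at 37 °C, 5% CO2. Treated with compounds diluted from 50 mg/mL DMSO stock into medium with 2% FBS for 48 h. Viability by MTT formazan readout; EC50 relative to control cells, mean ± SD of three independent experiments.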
On the technique in general: Formazan colour is commonly taken as a measure of viable cells.

The subject of assay [12] is Pseudomonas aeruginosa. Briefly: Ratio of ciprofloxacin MIC to compound MIC for Pseudomonas aeruginosa ATCC 9027. The format is functional.
In a further assay the target is DNA gyrase (Escherichia coli, UniProt P0AES4+P0AES6). Briefly: Inhibition of Escherichia coli DNA gyrase after 1 hr by agarose gel electrophoresis. The format is protein-complex assay.
The nature of assay [13]: Inhibition of Escherichia coli DNA topoisomerase 4 using kDNA as substrate after 1 hr by agarose gel electrophoresis. The gist of the method: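 E. coli topoisomerase IV decatenation kit: kDNA (0.5 µg) with 1 U enzyme in supplied buffer plus varying compound levels, 37 °C for 1 h. Stopped as for the gyrase assay, then 1% agarose in TAE, 1.5 h at 80 V, ethidium bromide. IC50 = concentration blocking 50% conversion to decatenated minicircles, by gel densitometry.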

Regarding `COc1ccc(Cn2c(-c3cccc(O)c3)nn(CN3CCN(c4cc5c(cc4F)c(=O)c(C(=O)O)cn5C4CC4)CC3)c2=S)cc1`, the MIC was 0.18 µM (≈ 0.118 µg/mL) in the assay on Staphylococcus aureus [1]; 0.091 µM (≈ 0.0598 µg/mL) against Staphylococcus aureus [2]; 0.046 µM (≈ 0.0302 µg/mL) in the assay on Staphylococcus aureus [3]; 0.091 µM (≈ 0.0598 µg/mL) in [4]; 0.091 µM (≈ 0.0598 µg/mL) against Bacillus subtilis; 0.18 µM (≈ 0.118 µg/mL) in the assay on Bacillus cereus. The MIC in the assay on Micrococcus luteus is 1.49 µM (≈ 0.979 µg/mL); against Escherichia coli, 0.011 µM (≈ 0.00722 µg/mL); in the assay with Klebsiella pneumoniae, 0.091 µM (≈ 0.0598 µg/mL); against Proteus mirabilis, 0.023 µM (≈ 0.0151 µg/mL); in the assay on Pseudomonas aeruginosa [11], 0.18 µM (≈ 0.118 µg/mL). Moreover, the Ratio with Staphylococcus aureus [5] is recorded as 16; in the assay on Staphylococcus aureus [6], 8; in the assay on Staphylococcus aureus [7], 15; in the assay with Staphylococcus aureus [8], “<=4”; with Staphylococcus aureus [9], “<=4”; in the assay on Staphylococcus aureus [10] it was “<=4”. The EC50 in the assay on HEK293 is 62.9 µM.

For the compound `COc1ccc(Cn2c(-c3ccccc3O)nn(CN3CCN(c4cc5c(cc4F)c(=O)c(C(=O)O)cn5C4CC4)CC3)c2=S)cc1`, the MIC against Staphylococcus aureus [1] worked out at 0.36 µM (≈ 0.236 µg/mL); against Staphylococcus aureus [2] it was 0.091 µM (≈ 0.0598 µg/mL); in the assay with Staphylococcus aureus [3], 0.091 µM (≈ 0.0598 µg/mL); in assay [4], 0.046 µM (≈ 0.0302 µg/mL); in the assay with Bacillus subtilis it was 0.011 µM (≈ 0.00722 µg/mL); against Bacillus cereus it was 0.091 µM (≈ 0.0598 µg/mL). The MIC in the assay on Micrococcus luteus was found to be 1.49 µM (≈ 0.979 µg/mL); with Escherichia coli, 0.011 µM (≈ 0.00722 µg/mL); against Klebsiella pneumoniae it was 0.023 µM (≈ 0.0151 µg/mL); against Proteus mirabilis, 0.023 µM (≈ 0.0151 µg/mL); against Pseudomonas aeruginosa [11], 0.023 µM (≈ 0.0151 µg/mL). The Ratio with Staphylococcus aureus [6] is listed as 8; in the assay on Staphylococcus aureus [8], “<=4”; with Staphylococcus aureus [9], “<=4”; in the assay on Staphylococcus aureus [10], “<=4”; with Pseudomonas aeruginosa [12] it was 31. For the same compound, a half-maximal effect in the assay with HEK293 (EC50) was put at 78.7 µM.

In the case of `COc1ccc(-n2c(-c3cccc(O)c3)nn(CN3CCN(c4cc5c(cc4F)c(=O)c(C(=O)O)cn5C4CC4)CC3)c2=S)cc1`, the MIC in the assay with Staphylococcus aureus [1] is 0.74 µM (≈ 0.476 µg/mL); with Staphylococcus aureus [2], 0.37 µM (≈ 0.238 µg/mL); with Staphylococcus aureus [3] it was 0.093 µM (≈ 0.0598 µg/mL); in [4] it was 0.19 µM (≈ 0.122 µg/mL); in the assay on Bacillus subtilis, 0.37 µM (≈ 0.238 µg/mL); in the assay on Bacillus cereus it was 0.19 µM (≈ 0.122 µg/mL). Besides, the MIC came to 1.52 µM (≈ 0.977 µg/mL) in the assay with Micrococcus luteus; 0.006 µM (≈ 0.00386 µg/mL) in the assay with Escherichia coli; 0.093 µM (≈ 0.0598 µg/mL) against Klebsiella pneumoniae; 0.047 µM (≈ 0.0302 µg/mL) against Proteus mirabilis; 0.19 µM (≈ 0.122 µg/mL) in the assay with Pseudomonas aeruginosa [11]. The Ratio entry with Staphylococcus aureus [8], in the assay on Staphylococcus aureus [9] and with Staphylococcus aureus [10] was “<=4” each time. In the assay with HEK293, this compound had an EC50 of 114 µM.

In the case of `O=C(O)c1cn(C2CC2)c2cc(N3CCN(Cn4nc(-c5ccccc5O)n(Cc5ccccc5)c4=S)CC3)c(F)cc2c1=O`, the MIC in the assay with Staphylococcus aureus [1] is 0.38 µM (≈ 0.238 µg/mL); in the assay with Staphylococcus aureus [2], 0.19 µM (≈ 0.119 µg/mL); against Staphylococcus aureus [3], 0.38 µM (≈ 0.238 µg/mL); in assay [4], 0.38 µM (≈ 0.238 µg/mL); against Bacillus subtilis it was 0.048 µM (≈ 0.0301 µg/mL); against Bacillus cereus it was 0.19 µM (≈ 0.119 µg/mL). The MIC worked out at 1.56 µM (≈ 0.978 µg/mL) in the assay with Micrococcus luteus; 0.006 µM (≈ 0.00376 µg/mL) with Escherichia coli; 0.096 µM (≈ 0.0602 µg/mL) in the assay on Klebsiella pneumoniae; 0.024 µM (≈ 0.015 µg/mL) against Proteus mirabilis; 0.096 µM (≈ 0.0602 µg/mL) against Pseudomonas aeruginosa [11]. The Ratio entry with Staphylococcus aureus [8], in the assay with Staphylococcus aureus [9] and in the assay on Staphylococcus aureus [10] was “<=4” each time. Besides, in the assay on HEK293, a half-maximal response (EC50) required 69.1 µM.

For `O=C(O)c1cn(C2CC2)c2cc(N3CCN(Cn4nc(-c5ccc(O)cc5)n(-c5ccc(F)cc5)c4=S)CC3)c(F)cc2c1=O`, the MIC came to 0.19 µM (≈ 0.12 µg/mL) in the assay on Staphylococcus aureus [1]; 0.19 µM (≈ 0.12 µg/mL) against Staphylococcus aureus [2]; 0.19 µM (≈ 0.12 µg/mL) in the assay on Staphylococcus aureus [3]; 0.095 µM (≈ 0.0599 µg/mL) in assay [4]; 0.048 µM (≈ 0.0303 µg/mL) against Bacillus subtilis; 0.095 µM (≈ 0.0599 µg/mL) with Bacillus cereus. In addition, the MIC with Micrococcus luteus was found to be 1.55 µM (≈ 0.978 µg/mL); against Escherichia coli, 0.024 µM (≈ 0.0151 µg/mL); in the assay on Klebsiella pneumoniae, 0.19 µM (≈ 0.12 µg/mL); against Proteus mirabilis, 0.048 µM (≈ 0.0303 µg/mL); against Pseudomonas aeruginosa [11], 0.38 µM (≈ 0.24 µg/mL). Moreover, the Ratio in the assay on Staphylococcus aureus [5] is reported as 16; in the assay on Staphylococcus aureus [8], “<=4”; in the assay with Staphylococcus aureus [9], “<=4”; in the assay with Staphylococcus aureus [10], “<=4”. Besides, in the assay with HEK293, the midpoint of the response, the EC50, lay at 106 µM.

`O=C(O)c1cn(C2CC2)c2cc(N3CCN(Cn4nc(-c5cccc(O)c5)n(-c5cccc(I)c5)c4=S)CC3)c(F)cc2c1=O`: the IC50 at DNA gyrase turned out to be 9.78 µM; in [13], 78.1 µM.
